Test results published in ChEMBL document CHEMBL2062373, “Discovery of pyrroloaminopyrazoles as novel PAK inhibitors” (J Med Chem, 2012).
≈ marks a conversion by molar mass, not a printed value.

What was measured:
[1] = Metabolic stability in human liver microsomes assessed as extraction ratio; type: ADME, Microsome; conditions: read-out: ERH
[2] = Efflux ratio of permeability from basolateral to apical side over apical to basolateral side in human Caco2 cells; type: ADME, cell-based; conditions: Caco-2
[3] = Octanol/buffer partition coefficient, log D of the compound at pH 7.4; type: physicochemical
[4] = molecular target: T1, Serine/threonine-protein kinase PAK 4 (Homo sapiens, UniProt O96013); assay: Inhibition of PAK4
T1 sequence (O96013 whole entry): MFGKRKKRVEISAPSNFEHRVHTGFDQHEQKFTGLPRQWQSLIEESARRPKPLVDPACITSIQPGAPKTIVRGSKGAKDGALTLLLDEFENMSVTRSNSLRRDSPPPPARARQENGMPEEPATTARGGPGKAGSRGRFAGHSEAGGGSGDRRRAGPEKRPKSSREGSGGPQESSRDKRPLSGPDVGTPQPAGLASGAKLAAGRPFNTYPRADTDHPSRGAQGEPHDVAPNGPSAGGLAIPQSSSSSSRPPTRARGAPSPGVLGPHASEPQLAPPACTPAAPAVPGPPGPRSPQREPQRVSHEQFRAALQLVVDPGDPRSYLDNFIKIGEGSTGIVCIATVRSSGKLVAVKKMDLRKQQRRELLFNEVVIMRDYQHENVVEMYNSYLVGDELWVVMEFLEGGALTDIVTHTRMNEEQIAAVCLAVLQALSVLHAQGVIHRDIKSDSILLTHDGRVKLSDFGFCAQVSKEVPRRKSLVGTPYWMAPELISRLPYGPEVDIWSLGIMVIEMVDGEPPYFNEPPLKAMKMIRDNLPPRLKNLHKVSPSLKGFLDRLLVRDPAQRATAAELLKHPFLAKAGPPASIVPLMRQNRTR

[5] = molecular target: T1, Serine/threonine-protein kinase PAK 4; assay: Inhibition of PAK4-mediated GEF-H1 phosphorylation at Ser810 by cell based assay
[6] = Volume of distribution at steady state in rat at 5 mg/kg, iv and 10 mg/kg, po; type: ADME, organism-based; conditions: in vivo, read-out: Vdss
[7] = Clearance in rat at 5 mg/kg, iv and 10 mg/kg, po; type: ADME, organism-based; conditions: in vivo
[8] = Half life in rat at 5 mg/kg, iv and 10 mg/kg, po; type: ADME, organism-based; conditions: in vivo
[9] = Oral bioavailability in rat at 10 mg/kg; type: ADME, organism-based; conditions: in vivo
[10] = molecular target: T2, Cyclin-dependent kinase 2 (Homo sapiens, UniProt P24941)
[11] = system: Mus musculus; assay: Down regulation of GEF-H1 phosphorylation in human HCT116 cells xenografted in mouse tumor at 80 mg/kg/day, sc administered via continuous infusion measured after 18 hrs; type: functional, HCT-116; conditions: route subcutaneous
Outline: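 Tumour-bearing mice received drug by continuous infusion from an implanted subcutaneous pump at 80 mg/kg/day. Tumours were taken at 18 h and pGEF-H1 levels were measured. Downregulation is expressed as percent reduction.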

[12] = Aqueous solubility of the compound; type: physicochemical; conditions: buffer
[13] = system: HCT-116; assay: Antitumor activity against human HCT116 cells xenografted in mouse assessed as tumor growth inhibition at 50 mg/kg, po SID for 15 days; type: functional; conditions: HCT-116, 360 h, read-out: TGI
[14] = system: HCT-116; assay: Antitumor activity against human HCT116 cells xenografted in mouse assessed as tumor growth inhibition at 25 mg/kg, po BID for 15 days; type: functional; conditions: HCT-116, 360 h, read-out: TGI
[15] = system: Mus musculus; assay: Free dug level in mouse xenografted with human HCT116 cells at 50 mg/kg, po SID for 15 days; type: ADME, organism-based, HCT-116; parameters: dose 50 mg/kg, route oral; conditions: in vivo, 360 h
Outline: (§1)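 The read-out is free drug exposure, reported as unbound average concentration (free Cave) in nM. It was obtained from mice dosed orally at the stated regimen, sid or bid, during the xenograft efficacy study.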

[16] = system: Mus musculus; assay: Free dug level in mouse xenografted with human HCT116 cells at 25 mg/kg, po BID for 15 days; type: ADME, organism-based, HCT-116; parameters: dose 25 mg/kg, route oral; conditions: in vivo, 360 h; outline: as §1
[17] = molecular target: Serine/threonine-protein kinase 26 (Homo sapiens) (UniProt Q9P289); assay: Inhibition of MST4 at 1000 nM
Chain of Serine/threonine-protein kinase 26 (Homo sapiens) (Q9P289 2-416 limits assumed): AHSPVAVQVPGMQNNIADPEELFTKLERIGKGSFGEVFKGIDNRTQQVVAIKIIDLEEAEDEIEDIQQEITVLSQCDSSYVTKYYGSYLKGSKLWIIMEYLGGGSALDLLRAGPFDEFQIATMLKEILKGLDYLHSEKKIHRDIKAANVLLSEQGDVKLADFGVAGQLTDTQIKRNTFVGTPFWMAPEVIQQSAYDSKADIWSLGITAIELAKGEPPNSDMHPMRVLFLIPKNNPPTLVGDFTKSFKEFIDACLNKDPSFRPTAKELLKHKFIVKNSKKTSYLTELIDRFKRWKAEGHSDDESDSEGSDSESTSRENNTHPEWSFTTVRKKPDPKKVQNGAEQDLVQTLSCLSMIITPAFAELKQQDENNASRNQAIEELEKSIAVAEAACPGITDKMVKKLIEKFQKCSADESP

[18] = organism: Homo sapiens; assay: Inhibition of RSK at 1000 nM
[19] = Antitumor activity against human M24 cells xenografted in mouse assessed as tumor growth inhibition at 7.5 mg/kg, po BID for 15 days; type: functional; conditions: M24, 360 h, read-out: TGI
[20] = molecular target: T3, Lymphokine-activated killer T-cell-originated protein kinase (Homo sapiens) (UniProt Q96KB5); assay: Inhibition of PBK at 1000 nM
T3 sequence (whole entry): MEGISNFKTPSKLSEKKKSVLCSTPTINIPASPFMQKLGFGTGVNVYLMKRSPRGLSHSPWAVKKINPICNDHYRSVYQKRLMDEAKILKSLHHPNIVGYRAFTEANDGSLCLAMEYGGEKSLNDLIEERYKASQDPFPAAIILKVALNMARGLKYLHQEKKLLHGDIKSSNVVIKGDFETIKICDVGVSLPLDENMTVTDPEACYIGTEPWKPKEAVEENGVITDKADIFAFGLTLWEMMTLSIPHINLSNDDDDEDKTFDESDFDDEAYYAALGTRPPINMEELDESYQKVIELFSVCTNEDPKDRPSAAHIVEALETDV

[21] = organism: Homo sapiens; assay: Inhibition of PKA at 1000 nM
[22] = molecular target: Glycogen synthase kinase-3 beta (Homo sapiens, UniProt P49841); assay: Inhibition of GSK3beta at 1000 nM
Chain of Glycogen synthase kinase-3 beta (P49841 whole entry, looked up): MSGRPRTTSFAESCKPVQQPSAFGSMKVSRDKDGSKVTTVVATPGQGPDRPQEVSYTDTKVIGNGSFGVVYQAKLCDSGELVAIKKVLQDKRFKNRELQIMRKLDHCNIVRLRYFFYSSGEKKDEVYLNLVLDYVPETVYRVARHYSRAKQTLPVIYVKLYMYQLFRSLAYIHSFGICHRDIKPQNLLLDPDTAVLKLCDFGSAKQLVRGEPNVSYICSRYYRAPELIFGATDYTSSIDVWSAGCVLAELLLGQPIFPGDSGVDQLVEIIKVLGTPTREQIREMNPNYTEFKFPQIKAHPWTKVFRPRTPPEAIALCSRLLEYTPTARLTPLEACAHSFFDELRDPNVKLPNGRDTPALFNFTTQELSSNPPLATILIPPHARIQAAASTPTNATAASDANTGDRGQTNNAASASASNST

[23] = system: Mus musculus; assay: Free dug level in mouse xenografted with human M24 cells at 15 mg/kg, po BID for 15 days; type: ADME, organism-based; parameters: dose 15 mg/kg, route oral; conditions: in vivo, 360 h; outline: as §1
[24] = molecular target: Cyclin-dependent kinase 7 (Homo sapiens) (UniProt P50613); assay: Inhibition of cdk7 at 1000 nM
Chain of Cyclin-dependent kinase 7 (Homo sapiens) (P50613 whole entry): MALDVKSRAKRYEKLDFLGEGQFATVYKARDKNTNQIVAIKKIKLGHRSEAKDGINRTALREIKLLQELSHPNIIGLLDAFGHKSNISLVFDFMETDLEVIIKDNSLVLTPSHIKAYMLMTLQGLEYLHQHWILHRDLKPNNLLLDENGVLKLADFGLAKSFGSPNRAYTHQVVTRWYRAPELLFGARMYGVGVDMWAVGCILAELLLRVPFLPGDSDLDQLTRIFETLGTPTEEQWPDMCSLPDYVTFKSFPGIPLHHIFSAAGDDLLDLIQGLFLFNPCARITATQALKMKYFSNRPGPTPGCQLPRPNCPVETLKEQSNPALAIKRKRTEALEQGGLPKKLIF

[25] = system: Mus musculus; assay: Free dug level in mouse xenografted with human M24 cells at 7.5 mg/kg, po BID for 15 days; type: ADME, organism-based; parameters: dose 7.5 mg/kg, route oral; conditions: in vivo, 360 h; outline: as §1
[26] = molecular target: Serine/threonine-protein kinase MARK1 (Homo sapiens, UniProt Q9P0L2); assay: Inhibition of MARK at 1000 nM
Chain of Serine/threonine-protein kinase MARK1 (Q9P0L2 whole entry, looked up): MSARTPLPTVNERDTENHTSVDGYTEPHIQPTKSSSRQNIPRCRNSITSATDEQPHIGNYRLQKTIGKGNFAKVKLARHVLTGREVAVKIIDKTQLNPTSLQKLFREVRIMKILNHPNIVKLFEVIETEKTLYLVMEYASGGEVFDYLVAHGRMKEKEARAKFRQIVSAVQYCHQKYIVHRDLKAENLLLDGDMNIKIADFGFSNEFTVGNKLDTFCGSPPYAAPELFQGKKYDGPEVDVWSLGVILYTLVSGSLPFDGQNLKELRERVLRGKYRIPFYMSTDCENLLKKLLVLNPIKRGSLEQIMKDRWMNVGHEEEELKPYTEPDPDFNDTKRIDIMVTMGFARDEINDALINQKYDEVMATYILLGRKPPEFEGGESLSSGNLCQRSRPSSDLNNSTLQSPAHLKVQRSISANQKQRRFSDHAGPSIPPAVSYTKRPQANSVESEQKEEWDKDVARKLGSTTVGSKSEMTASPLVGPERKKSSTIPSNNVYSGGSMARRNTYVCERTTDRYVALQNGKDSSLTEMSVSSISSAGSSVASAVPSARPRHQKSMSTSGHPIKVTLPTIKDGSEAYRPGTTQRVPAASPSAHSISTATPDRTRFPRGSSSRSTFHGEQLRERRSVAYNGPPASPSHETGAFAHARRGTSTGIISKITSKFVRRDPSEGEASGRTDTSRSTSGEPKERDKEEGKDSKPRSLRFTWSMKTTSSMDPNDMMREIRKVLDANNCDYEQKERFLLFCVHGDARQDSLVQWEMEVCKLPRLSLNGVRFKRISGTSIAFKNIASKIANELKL

[27] = molecular target: AMP-activated protein kinase, AMPK (Homo sapiens) (UniProt P54646+O43741+P54619+Q9UGJ0+Q9Y478+Q13131+Q9UGI9); assay: Inhibition of AMPK at 1000 nM; type: protein-complex assay
[28] = Antitumor activity against human M24 cells xenografted in mouse assessed as tumor growth inhibition at 15 mg/kg, po BID for 15 days; type: functional; conditions: M24, 360 h, read-out: TGI
[29] = molecular target: Mitogen-activated protein kinase 1 (Homo sapiens, UniProt P28482); assay: Inhibition of Erk2 at 1000 nM
Chain of Mitogen-activated protein kinase 1 (P28482 whole entry): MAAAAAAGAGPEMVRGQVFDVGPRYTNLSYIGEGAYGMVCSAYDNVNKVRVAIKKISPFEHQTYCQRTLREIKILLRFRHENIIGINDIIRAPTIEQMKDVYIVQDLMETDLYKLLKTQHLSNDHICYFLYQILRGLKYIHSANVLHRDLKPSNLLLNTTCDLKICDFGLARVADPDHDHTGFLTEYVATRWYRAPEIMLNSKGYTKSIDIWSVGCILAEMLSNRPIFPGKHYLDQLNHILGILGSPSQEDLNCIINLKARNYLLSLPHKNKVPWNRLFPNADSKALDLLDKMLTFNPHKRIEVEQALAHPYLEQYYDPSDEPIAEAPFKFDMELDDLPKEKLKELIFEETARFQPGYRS

[30] = molecular target: T2, Cyclin-dependent kinase 2; assay: Inhibition of CDK2 at 1 uM
[31] = Metabolic stability of the compound in human liver microsomes assessed as compound remaining after 30 mins; type: ADME, Microsome; conditions: read-out: Stability

CN(C)C[C@@H](OC(=O)N1Cc2c(NC(=O)C3CCCCO3)n[nH]c2C1(C)C)c1ccccc1 (mixture of isomers)
hepatic extraction ratio [1]: 1 | efflux ratio [2]: 3.6 | logD [3]: 2.48

CN(C)C[C@@H](NC(=O)c1ccc2[nH]nc(-c3nc4ccc(NCc5ccc(-c6ccccn6)cc5)cc4[nH]3)c2c1)c1ccccc1
Ki [4]: 2.8 nM

CN1CCN(C(=O)N2Cc3c(n[nH]c3NC(=O)c3ccccc3)C2(C)C)C(c2ccccc2)C1 (stereo unspecified)
Ki [4]: 207 nM | hepatic extraction ratio [1]: 0.7 | efflux ratio [2]: 187 | logD [3]: 3.2 | EC50 ([5]; read-out: EC50): 21 nM

CN(C)C[C@H](c1ccccc1)N(C)C(=O)N1Cc2c(NC(=O)c3ccccc3)n[nH]c2C1(C)C
hepatic extraction ratio [1]: 0.5 | efflux ratio [2]: 53.6 | logD [3]: 2.68 | EC50 [5]: Not Active

CN(C)C[C@@H](NC(=O)c1ccc2[nH]nc(-c3nc4ccccc4[nH]3)c2c1)c1ccccc1
Ki [4]: 6 nM | logD [3]: 3.6 | EC50 ([5]; read-out: EC50): 12.6 nM

CN(C)C[C@@H](OC(=O)N1Cc2c(NC(=O)C3(C(F)(F)F)CC3)n[nH]c2C1(C)C)c1ccccc1
Vd [6]: 2.8 L/kg | hepatic extraction ratio [1]: 0.42 | clearance [7]: 24.1 mL/min/kg | half-life [8]: 1.5 h | bioavailability [9]: 46% | logD [3]: 1.5 | EC50 ([5]; read-out: EC50): 7 nM

CN(C)C[C@@H](OC(=O)N1Cc2c(NC(=O)C3(C(F)(F)F)CCC3)n[nH]c2C1(C)C)c1ccccc1
hepatic extraction ratio [1]: 0.6 | logD [3]: 1.6 | EC50 ([5]; read-out: EC50): < 1 nM

CN(C)C[C@@H](NC(=O)N1Cc2c(NC(=O)c3ccccc3)n[nH]c2C1(C)C)c1ccccc1
Ki [4]: 30 nM | hepatic extraction ratio [1]: 0.39 | Ki [10]: 1800 nM | Activity [11]: 61% | efflux ratio [2]: 326 | solubility [12]: 395 µM (≈ 176 µg/mL) | logD [3]: 1.77

CN(C)C[C@@H](OC(=O)N1Cc2c(NC(=O)c3ccccc3)n[nH]c2C1(C)C)c1ccccc1
Ki [10]: 2000 nM | solubility [12]: 434 µM (≈ 194 µg/mL) | logD [3]: 2.66

CN(C)C[C@@H](NC(=O)N1Cc2c(NC(=O)c3ccccc3F)n[nH]c2C1(C)C)c1ccccc1
hepatic extraction ratio [1]: 0.38 | efflux ratio [2]: 231 | logD [3]: 2.33

CN(C)C[C@@H](OC(=O)N1Cc2c(NC(=O)c3ccc(F)cc3F)n[nH]c2C1(C)C)c1ccccc1
hepatic extraction ratio [1]: 0.9 | efflux ratio [2]: 1.17 | logD [3]: 2.68 | EC50 ([5]; read-out: EC50): 15 nM

CN(C)C[C@@H](OC(=O)N1Cc2c(NC(=O)c3ccc(F)cc3)n[nH]c2C1(C)C)c1ccccc1
Ki [4]: 13 nM | Vd [6]: 6.1 L/kg | hepatic extraction ratio [1]: 0.7 | Ki [10]: 1160 nM | efflux ratio [2]: 7 | clearance [7]: 98 mL/min/kg | inhibition in vivo at 50 mg/kg [13]: 12% | solubility [12]: 404 µM (≈ 188 µg/mL) | half-life [8]: 1.1 h | bioavailability [9]: 9% | inhibition in vivo at 25 mg/kg [14]: 61% | logD [3]: 2.79 | EC50 ([5]; read-out: EC50): 9 nM | Drug uptake(free) [15]: 70 nM | Drug uptake(free) [16]: 25 nM

CN(C)C[C@@H](OC(=O)N1Cc2c(NC(=O)C3CCCO3)n[nH]c2C1(C)C)c1ccccc1 (mixture of isomers)
Vd [6]: 2.2 L/kg | hepatic extraction ratio [1]: 0.4 | efflux ratio [2]: 8.7 | clearance [7]: 69 mL/min/kg | half-life [8]: 0.5 h | bioavailability [9]: 20% | logD [3]: 2.08

CN(C)C[C@@H](OC(=O)N1Cc2c(NC(=O)c3ccccn3)n[nH]c2C1(C)C)c1ccccc1
Vd [6]: 4.8 L/kg | hepatic extraction ratio [1]: 0.67 | efflux ratio [2]: 1.61 | clearance [7]: 146 mL/min/kg | half-life [8]: 0.7 h | bioavailability [9]: 2% | logD [3]: 2.23

CN(C)C[C@@H](OC(=O)N1Cc2c(NC(=O)C(C)(C)C(F)(F)F)n[nH]c2C1(C)C)c1ccccc1
inhibition [17]: > 70% | inhibition [18]: > 70% | Vd [6]: 4.3 L/kg | hepatic extraction ratio [1]: 0.55 | inhibition in vivo at 7.5 mg/kg [19]: 67% | inhibition [20]: > 70% | clearance [7]: 37 mL/min/kg | inhibition [21]: > 70% | inhibition [22]: > 70% | Drug uptake(free) [23]: 31 nM | half-life [8]: 1.3 h | bioavailability [9]: 45% | inhibition [24]: > 70% | Drug uptake(free) [25]: 13.9 nM | inhibition [26]: > 70% | inhibition [27]: > 70% | logD [3]: 1.61 | EC50 ([5]; read-out: EC50): 1 nM | inhibition in vivo at 15 mg/kg [28]: 87% | inhibition [29]: > 70%

CN1CCN(C(=O)N2Cc3c(NC(=O)c4cccc(Oc5ccccc5)c4)n[nH]c3C2(C)C)[C@@H](Cc2ccccc2)C1
inhibition [30]: 20% | remaining at 0.5 h [31]: 2% | logD [3]: 5.45 | EC50 ([5]; read-out: EC50): 810 nM
